MED and Ki data for 19 compounds are collected here from ChEMBL document CHEMBL1127731, “Structure-activity study of neuropeptide FF: contribution of N-terminal regions to affinity and activity” (J Med Chem, 1994).

The species named for one assay is Mus musculus. The assay can be described thus: Minimum effective dose able to significantly reverse morphine analgesia in male CDF1 mice by tail-flick test. In kind it is functional. Summed up: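 Analog (0, 1, 2.2, 8.8 or 22 nmol) coinjected icv with 5.5 nmol morphine in 150 mM NaCl, 10 mice per group. Radiant-heat tail-flick read 15 min later, baseline 2-3 s, 6 s cutoff defined as 100% analgesia. Percent antinociception = (Tt−Tc)/(6−Tc)×100.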
A general note: In hot-plate and tail-flick tests a longer latency is read as antinociception.

Assay [1] addresses Neuropeptide FF receptor 2 (Rattus norvegicus, UniProt Q9EQD2). As to the kind of experiment: Binding affinity for NPPF receptor in rat spinal cord membranes using the radioligand [125I]-[Tyr1]NPFF. In kind it is cell membranes, Membrane. Summed up: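 Displacement of [125I][Tyr1]NPFF (0.1 nM final) from rat spinal cord membranes, 30 min at 25 °C, in 50 mM Tris-HCl pH 7.4 with 120 mM NaCl, 0.5% BSA, 0.1 mM bestatin, 1 mM EDTA, 0.5 mM diisopropylfluorophosphate. Unlabeled peptides 5×10^-11–10^-6 M; nonspecific binding with 10^-6 M [Tyr1]NPFF. Stopped by ice-cold buffer and centrifugation; pellet gamma-counted. Ki via Cheng-Prusoff from IC50; three determinations.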

Where a SMILES comes first, the peptide text is derived from it. [ ]: non-standard residue; d: D form. NMeF = CN[C@@H](Cc1ccccc1)C(=O)O

Chain of Neuropeptide FF receptor 2 (Q9EQD2 whole entry): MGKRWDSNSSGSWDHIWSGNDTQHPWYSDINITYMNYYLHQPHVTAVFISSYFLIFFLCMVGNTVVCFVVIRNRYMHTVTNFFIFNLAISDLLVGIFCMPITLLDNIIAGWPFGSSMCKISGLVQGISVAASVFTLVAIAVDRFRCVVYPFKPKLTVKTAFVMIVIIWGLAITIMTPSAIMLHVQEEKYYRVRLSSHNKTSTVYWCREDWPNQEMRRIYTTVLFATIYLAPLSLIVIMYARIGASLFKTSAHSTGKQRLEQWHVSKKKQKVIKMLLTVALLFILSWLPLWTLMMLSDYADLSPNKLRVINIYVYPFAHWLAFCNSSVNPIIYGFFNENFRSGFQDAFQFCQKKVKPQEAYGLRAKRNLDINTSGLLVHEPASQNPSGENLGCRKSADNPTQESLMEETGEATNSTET

In turn, `CC(C)C[C@H](NC(=O)[C@@H](N)Cc1ccccc1)C(=O)N[C@@H](Cc1ccccc1)C(=O)N[C@@H](CCC(N)=O)C(=O)N1CCC[C@H]1C(=O)N[C@@H](CCC(N)=O)C(=O)N[C@@H](CCCN=C(N)N)C(=O)N[C@@H](Cc1ccccc1)C(N)=O` yielded an MED in the assay filed under Mus musculus of 22 nmol.
In assay [1], `NC(=O)CC[C@H](NC(=O)[C@@H]1CCCN1C(=O)[C@@H](N)CCC(N)=O)C(=O)N[C@@H](CCCN=C(N)N)C(=O)N[C@@H](Cc1ccccc1)C(N)=O` showed an inhibition constant (Ki) of 20.9 nM. The MED in the assay listed under Mus musculus was > 22 nmol.
Regarding `CC(C)C[C@H](NC(=O)[C@@H](N)Cc1ccc(O)cc1)C(=O)N[C@@H](Cc1ccccc1)C(=O)N[C@@H](CCC(N)=O)C(=O)N1CCC[C@H]1C(=O)N[C@@H](CCC(N)=O)C(=O)N[C@@H](CCCN=C(N)N)C(=O)N[C@@H](Cc1ccccc1)C(N)=O`, the Ki in assay [1] was found to be 0.2 nM. In the assay listed under Mus musculus, this compound returned an MED of 8.8 nmol.
Compound `NC(=O)CC[C@H](NC(=O)[C@H]1CCCN1C(=O)[C@H](CCC(N)=O)NC(=O)[C@@H](N)Cc1ccccc1)C(=O)N[C@@H](CCCN=C(N)N)C(=O)N[C@@H](Cc1ccccc1)C(N)=O` came in with an inhibition constant Ki in assay [1] of 45 nM.
In assay [1], `CC(C)C[C@H](NC(=O)[C@H](N)Cc1ccc(O)cc1)C(=O)N(C)[C@@H](Cc1ccccc1)C(=O)N[C@@H](CCC(N)=O)C(=O)N1CCC[C@H]1C(=O)N[C@@H](CCC(N)=O)C(=O)N[C@@H](CCCN=C(N)N)C(=O)N[C@@H](Cc1ccccc1)C(N)=O` (H-[dY]L[NMeF]QPQRF-NH2) came in with a Ki of 0.16 nM. Moreover, the MED in the assay filed under Mus musculus amounted to 8.8 nmol.
Turning to `NC(=O)CC[C@H](NC(=O)[C@H]1CCCN1C(=O)[C@@H](N)CCC(N)=O)C(=O)N[C@@H](CCCN=C(N)N)C(=O)N[C@@H](Cc1ccccc1)C(N)=O`, in assay [1], the Ki worked out at 64 nM. This lies in the double-digit nanomolar range.
Regarding `CC(C)C[C@@H](NC(=O)[C@H](N)Cc1ccc(O)cc1)C(=O)N[C@H](Cc1ccccc1)C(=O)N[C@@H](CCC(N)=O)C(=O)N1CCC[C@H]1C(=O)N[C@@H](CCC(N)=O)C(=O)N[C@@H](CCCNC(=N)N)C(=O)N[C@@H](Cc1ccccc1)C(N)=O`, the Ki in assay [1] came to 1 nM.
In assay [1], `NC(=O)CC[C@H](NC(=O)[C@H]1CCCN1)C(=O)N[C@@H](CCCN=C(N)N)C(=O)N[C@@H](Cc1ccccc1)C(N)=O` came in with an inhibition constant Ki of 94 nM.
For `CC(C)C[C@@H](NC(=O)[C@H](N)Cc1ccc(O)cc1)C(=O)N[C@@H](Cc1ccccc1)C(=O)N[C@@H](CCC(N)=O)C(=O)N1CCC[C@H]1C(=O)N[C@@H](CCC(N)=O)C(=O)N[C@@H](CCCN=C(N)N)C(=O)N[C@@H](Cc1ccccc1)C(N)=O`, the Ki in assay [1] is 0.5 nM.
In assay [1], `CC(C)C[C@H](N)C(=O)N[C@@H](Cc1ccccc1)C(=O)N[C@@H](CCC(N)=O)C(=O)N1CCC[C@H]1C(=O)N[C@@H](CCC(N)=O)C(=O)N[C@@H](CCCN=C(N)N)C(=O)N[C@@H](Cc1ccccc1)C(N)=O` had an inhibitory constant (Ki) of 0.2 nM.
Take H-FLFQPGRF-NH2: the affinity in assay [1], expressed as Ki, was 0.6 nM.
Compound H-FLFGPQRF-NH2 gave an inhibitory constant (Ki) in assay [1] of 10 nM.
The compound H-FLYQPQRF-NH2 gave a Ki in assay [1] of 0.22 nM.
In the case of `CC(C)C[C@H](NC(=O)[C@@H](N)Cc1ccc(O)cc1)C(=O)N[C@@H](Cc1ccccc1)C(=O)N[C@@H](CCC(N)=O)C(=O)N1CCC[C@@H]1C(=O)N[C@@H](CCC(N)=O)C(=O)N[C@@H](CCCN=C(N)N)C(=O)N[C@@H](Cc1ccccc1)C(N)=O`, affinity in assay [1] was put at a Ki of 30 nM.
For `N=C(N)NCCC[C@H](NC(=O)[C@@H](N)CCC(N)=O)C(=O)N[C@@H](Cc1ccccc1)C(N)=O` (H-Gln-Arg-Phe-NH2), the Ki in assay [1] was found to be 300 nM.
In assay [1], `CC(C)C[C@@H](NC(=O)[C@H](N)Cc1ccc(O)cc1)C(=O)N(C)[C@@H](Cc1ccccc1)C(=O)N[C@@H](CCC(N)=O)C(=O)N1CCC[C@H]1C(=O)N[C@@H](CCC(N)=O)C(=O)N[C@@H](CCCNC(=N)N)C(=O)N[C@@H](Cc1ccccc1)C(N)=O` (H-[dY][dL][NMeF]QPQRF-NH2) registered an inhibitory constant (Ki) of 0.19 nM.
Take `CC(C)C[C@H](N)C(=O)N[C@@H](Cc1ccccc1)C(=O)N[C@@H](CCC(N)=O)C(=O)N1CCC[C@@H]1C(=O)N[C@@H](CCC(N)=O)C(=O)N[C@@H](CCCNC(=N)N)C(=O)N[C@@H](Cc1ccccc1)C(N)=O`: the Ki in assay [1] turned out to be 33 nM.
In assay [1], `NC(=O)CC[C@H](NC(=O)[C@@H]1CCCN1C(=O)[C@H](CCC(N)=O)NC(=O)[C@@H](N)Cc1ccccc1)C(=O)N[C@@H](CCCN=C(N)N)C(=O)N[C@@H](Cc1ccccc1)C(N)=O` gave an inhibition constant Ki of 0.43 nM. In the assay filed under Mus musculus, this compound had an MED of 22 nmol.
In the case of H-FLFQGQRF-NH2, in assay [1], the inhibitory constant (Ki) was determined as 1.2 nM. The MED in the assay listed under Mus musculus was 8.8 nmol.

As a reminder, the Ki is a measure of affinity in units of concentration, obtained from inhibition or displacement. The low end stands for higher affinity, the high end for lower affinity.
